From ChEMBL document CHEMBL4334458, “Design, synthesis and antibacterial evaluation of novel 15-membered 11a-azahomoclarithromycin derivatives with the 1, 2, 3-triazole side chain” (Eur J Med Chem, 2019)
≈ marks a conversion by molar mass, not a printed value.

Key:
Assay type in all cases: functional
Staphylococcus aureus [1] = assay: Antibacterial activity against penicillin-resistant Staphylococcus aureus ATCC 31007 incubated for 24 hrs by broth dilution method; conditions: ATCC 31007, 24 h
Pseudomonas aeruginosa = assay: Antibacterial activity against penicillin-susceptible Pseudomonas aeruginosa ATCC 27853 incubated for 24 hrs by broth dilution method; conditions: ATCC 27853, 24 h
In short: (§1)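 CLSI broth microdilution in cation-adjusted Mueller-Hinton broth. Twofold dilutions spanned 0.25–128 or 0.5–256 µg/mL, with CAM and AZM as controls. Log-phase bacteria were added and incubated 24 h at 37 °C. MIC was read by turbidity as the concentration of the last clear well.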

Streptococcus pneumoniae [2] = assay: Antibacterial activity against erythromycin-resistant Streptococcus pneumoniae B1 expressing the ermB incubated for 24 hrs by broth dilution method
Streptococcus pyogenes [3] = assay: Antibacterial activity against erythromycin-susceptible Streptococcus pyogenes 1 clinical isolate incubated for 24 hrs by broth dilution method; in short: as §1
Bacillus subtilis = assay: Antibacterial activity against penicillin-susceptible Bacillus subtilis ATCC 9372 incubated for 24 hrs by broth dilution method; conditions: ATCC 9372, 24 h; in short: as §1
Staphylococcus aureus [4] = assay: Antibacterial activity against methicillin-resistant Staphylococcus aureus ATCC 43300 incubated for 24 hrs by broth dilution method; conditions: ATCC 43300, 24 h
Escherichia coli = assay: Antibacterial activity against penicillin-susceptible Escherichia coli ATCC 25922 incubated for 24 hrs by broth dilution method; conditions: ATCC 25922, 24 h; in short: as §1
Streptococcus pneumoniae [5] = assay: Antibacterial activity against erythromycin-resistant Streptococcus pneumoniae AB11 expressing the ermB and mefA incubated for 24 hrs by broth dilution method
Streptococcus pyogenes [6] = assay: Antibacterial activity against erythromycin-resistant Streptococcus pyogenes 2 clinical isolate incubated for 24 hrs by broth dilution method
Staphylococcus aureus [7] = assay: Antibacterial activity against erythromycin-susceptible Staphylococcus aureus ATCC 25923 incubated for 24 hrs by broth dilution method; conditions: ATCC 25923, 24 h; in short: as §1

Structure (SMILES) | MIC (Staphylococcus aureus [1]) [µg/mL] | MIC (Pseudomonas aeruginosa) [µg/mL] | MIC (Streptococcus pneumoniae [2]) [µg/mL] | MIC (Streptococcus pyogenes [3]) [µg/mL] | MIC (Bacillus subtilis) [µg/mL] | MIC (Staphylococcus aureus [4]) [µg/mL] | MIC (Escherichia coli) [µg/mL] | MIC (Streptococcus pneumoniae [5]) [µg/mL] | MIC (Streptococcus pyogenes [6]) [µg/mL] | MIC (Staphylococcus aureus [7]) [µg/mL]
CO[C@]1(C)C[C@@H](C)[C@H](O)[C@H](C)CN(C)C[C@@H](COCc2cn(-c3ccc(C)cc3)nn2)OC(=O)[C@H](C)[C@@H](O[C@H]2C[C@@](C)(OC)[C@@H](O)[C@H](C)O2)[C@H](C)[C@H]1O[C@@H]1O[C@H](C)C[C@H](N(C)C)[C@H]1O | 256 (≈ 283 µM) | 128 (≈ 141 µM) | 128 (≈ 141 µM) | 4 (≈ 4.41 µM) | 2 (≈ 2.21 µM) | 128 (≈ 141 µM) | 128 (≈ 141 µM) | 64 (≈ 70.6 µM) | 32 (≈ 35.3 µM) | 4 (≈ 4.41 µM)
CCCc1ccc(-n2cc(COC[C@H]3CN(C)C[C@@H](C)[C@@H](O)[C@H](C)C[C@@](C)(OC)[C@H](O[C@@H]4O[C@H](C)C[C@H](N(C)C)[C@H]4O)[C@@H](C)[C@H](O[C@H]4C[C@@](C)(OC)[C@@H](O)[C@H](C)O4)[C@@H](C)C(=O)O3)nn2)cc1 | 128 (≈ 137 µM) | 16 (≈ 17.1 µM) | 64 (≈ 68.5 µM) | 1 (≈ 1.07 µM) | 0.5 (≈ 0.535 µM) | 128 (≈ 137 µM) | 64 (≈ 68.5 µM) | 32 (≈ 34.3 µM) | 64 (≈ 68.5 µM) | 0.5 (≈ 0.535 µM)
CO[C@]1(C)C[C@@H](C)[C@H](O)[C@H](C)CN(C)[C@H](Cn2cc(-c3ccccc3)nn2)COC(=O)[C@H](C)[C@@H](O[C@H]2C[C@@](C)(OC)[C@@H](O)[C@H](C)O2)[C@H](C)[C@H]1O[C@@H]1O[C@H](C)C[C@H](N(C)C)[C@H]1O | 128 (≈ 148 µM) | 64 (≈ 74.2 µM) | 256 (≈ 297 µM) | 8 (≈ 9.28 µM) | 16 (≈ 18.6 µM) | 256 (≈ 297 µM) | 64 (≈ 74.2 µM) | 256 (≈ 297 µM) | 128 (≈ 148 µM) | 8 (≈ 9.28 µM)
CC[C@H]1OC(=O)[C@H](C)[C@@H](O[C@H]2C[C@@](C)(OC)[C@@H](O)[C@H](C)O2)[C@H](C)[C@@H](O[C@@H]2O[C@H](C)C[C@H](N(C)C)[C@H]2O)[C@](C)(O)C[C@@H](C)CN(C)[C@H](C)[C@@H](O)[C@]1(C)O [AZITHROMYCIN] | > 256 | 16 (≈ 21.4 µM) | > 256 | ≤ 0.03 | ≤ 0.25 | > 256 | 64 (≈ 85.4 µM) | 256 (≈ 342 µM) | 256 (≈ 342 µM) | ≤ 0.25
CO[C@]1(C)C[C@@H](C)[C@H](O)[C@H](C)CN(C)[C@H](Cn2cc(-c3ccc(F)cc3)nn2)COC(=O)[C@H](C)[C@@H](O[C@H]2C[C@@](C)(OC)[C@@H](O)[C@H](C)O2)[C@H](C)[C@H]1O[C@@H]1O[C@H](C)C[C@H](N(C)C)[C@H]1O | 128 (≈ 145 µM) | 128 (≈ 145 µM) | 128 (≈ 145 µM) | 16 (≈ 18.2 µM) | 16 (≈ 18.2 µM) | 256 (≈ 291 µM) | > 128 | 128 (≈ 145 µM) | 128 (≈ 145 µM) | 16 (≈ 18.2 µM)
CCCCc1ccc(-c2cn(C[C@H]3CN(C)C[C@@H](C)[C@@H](O)[C@H](C)C[C@@](C)(OC)[C@H](O[C@@H]4O[C@H](C)C[C@H](N(C)C)[C@H]4O)[C@@H](C)[C@H](O[C@H]4C[C@@](C)(OC)[C@@H](O)[C@H](C)O4)[C@@H](C)C(=O)O3)nn2)cc1 | 32 (≈ 34.8 µM) | 64 (≈ 69.7 µM) | 16 (≈ 17.4 µM) | 0.06 (≈ 0.0653 µM) | 1 (≈ 1.09 µM) | 16 (≈ 17.4 µM) | 128 (≈ 139 µM) | 32 (≈ 34.8 µM) | 16 (≈ 17.4 µM) | 1 (≈ 1.09 µM)
CO[C@]1(C)C[C@@H](C)[C@H](O)[C@H](C)CN(C)C[C@H](COCc2cn(-c3ccc(C(C)C)cc3)nn2)OC(=O)[C@H](C)[C@@H](O[C@H]2C[C@@](C)(OC)[C@@H](O)[C@H](C)O2)[C@H](C)[C@H]1O[C@@H]1O[C@H](C)C[C@H](N(C)C)[C@H]1O | 128 (≈ 137 µM) | 16 (≈ 17.1 µM) | 64 (≈ 68.5 µM) | 1 (≈ 1.07 µM) | 0.5 (≈ 0.535 µM) | 64 (≈ 68.5 µM) | 64 (≈ 68.5 µM) | 32 (≈ 34.3 µM) | 32 (≈ 34.3 µM) | 1 (≈ 1.07 µM)
COc1ccc(-c2cn(C[C@H]3CN(C)C[C@@H](C)[C@@H](O)[C@H](C)C[C@@](C)(OC)[C@H](O[C@@H]4O[C@H](C)C[C@H](N(C)C)[C@H]4O)[C@@H](C)[C@H](O[C@H]4C[C@@](C)(OC)[C@@H](O)[C@H](C)O4)[C@@H](C)C(=O)O3)nn2)cc1 | > 256 | 64 (≈ 71.7 µM) | > 256 | 0.12 (≈ 0.135 µM) | 1 (≈ 1.12 µM) | > 256 | 32 (≈ 35.9 µM) | 256 (≈ 287 µM) | 128 (≈ 143 µM) | 1 (≈ 1.12 µM)
CO[C@]1(C)C[C@@H](C)[C@H](O)[C@H](C)CN(C)[C@@H](Cn2cc(-c3ccccn3)nn2)COC(=O)[C@H](C)[C@@H](O[C@H]2C[C@@](C)(OC)[C@@H](O)[C@H](C)O2)[C@H](C)[C@H]1O[C@@H]1O[C@H](C)C[C@H](N(C)C)[C@H]1O | > 256 | > 128 | > 256 | 16 (≈ 18.5 µM) | 32 (≈ 37.1 µM) | > 256 | > 128 | 256 (≈ 297 µM) | 256 (≈ 297 µM) | 64 (≈ 74.2 µM)
CO[C@]1(C)C[C@@H](C)[C@H](O)[C@H](C)CN(C)C[C@@H](Cn2cc(-c3ccc(F)cc3)nn2)OC(=O)[C@H](C)[C@@H](O[C@H]2C[C@@](C)(OC)[C@@H](O)[C@H](C)O2)[C@H](C)[C@H]1O[C@@H]1O[C@H](C)C[C@H](N(C)C)[C@H]1O | 128 (≈ 145 µM) | 32 (≈ 36.4 µM) | 64 (≈ 72.7 µM) | 0.25 (≈ 0.284 µM) | 0.5 (≈ 0.568 µM) | 128 (≈ 145 µM) | 32 (≈ 36.4 µM) | 16 (≈ 18.2 µM) | 64 (≈ 72.7 µM) | 0.5 (≈ 0.568 µM)
CO[C@]1(C)C[C@@H](C)[C@H](O)[C@H](C)CN(C)C[C@H](Cn2cc(-c3ccccn3)nn2)OC(=O)[C@H](C)[C@@H](O[C@H]2C[C@@](C)(OC)[C@@H](O)[C@H](C)O2)[C@H](C)[C@H]1O[C@@H]1O[C@H](C)C[C@H](N(C)C)[C@H]1O | > 256 | 64 (≈ 74.2 µM) | > 256 | 1 (≈ 1.16 µM) | 2 (≈ 2.32 µM) | > 256 | 128 (≈ 148 µM) | 256 (≈ 297 µM) | 128 (≈ 148 µM) | 4 (≈ 4.63 µM)
CO[C@]1(C)C[C@@H](C)[C@H](O)[C@H](C)CN(C)C[C@@H](COCc2cn(-c3ccc(SC)cc3)nn2)OC(=O)[C@H](C)[C@@H](O[C@H]2C[C@@](C)(OC)[C@@H](O)[C@H](C)O2)[C@H](C)[C@H]1O[C@@H]1O[C@H](C)C[C@H](N(C)C)[C@H]1O | 128 (≈ 136 µM) | 128 (≈ 136 µM) | 64 (≈ 68.2 µM) | 4 (≈ 4.26 µM) | 2 (≈ 2.13 µM) | 64 (≈ 68.2 µM) | 128 (≈ 136 µM) | 32 (≈ 34.1 µM) | 32 (≈ 34.1 µM) | 4 (≈ 4.26 µM)
CCc1ccc(-n2cc(COC[C@@H]3CN(C)C[C@@H](C)[C@@H](O)[C@H](C)C[C@@](C)(OC)[C@H](O[C@@H]4O[C@H](C)C[C@H](N(C)C)[C@H]4O)[C@@H](C)[C@H](O[C@H]4C[C@@](C)(OC)[C@@H](O)[C@H](C)O4)[C@@H](C)C(=O)O3)nn2)cc1 | 64 (≈ 69.6 µM) | 128 (≈ 139 µM) | 32 (≈ 34.8 µM) | 4 (≈ 4.35 µM) | 2 (≈ 2.17 µM) | 64 (≈ 69.6 µM) | 128 (≈ 139 µM) | 32 (≈ 34.8 µM) | 32 (≈ 34.8 µM) | 4 (≈ 4.35 µM)
CO[C@]1(C)C[C@@H](C)[C@H](O)[C@H](C)CN(C)C[C@@H](Cn2cc(-c3ccccn3)nn2)OC(=O)[C@H](C)[C@@H](O[C@H]2C[C@@](C)(OC)[C@@H](O)[C@H](C)O2)[C@H](C)[C@H]1O[C@@H]1O[C@H](C)C[C@H](N(C)C)[C@H]1O | > 256 | 64 (≈ 74.2 µM) | 128 (≈ 148 µM) | 1 (≈ 1.16 µM) | 4 (≈ 4.63 µM) | > 256 | 128 (≈ 148 µM) | 128 (≈ 148 µM) | 128 (≈ 148 µM) | 2 (≈ 2.32 µM)
CO[C@]1(C)C[C@@H](C)[C@H](O)[C@H](C)CN(C)[C@@H](Cn2cc(-c3ccccc3)nn2)COC(=O)[C@H](C)[C@@H](O[C@H]2C[C@@](C)(OC)[C@@H](O)[C@H](C)O2)[C@H](C)[C@H]1O[C@@H]1O[C@H](C)C[C@H](N(C)C)[C@H]1O | 256 (≈ 297 µM) | > 128 | 256 (≈ 297 µM) | 2 (≈ 2.32 µM) | 16 (≈ 18.6 µM) | 256 (≈ 297 µM) | > 128 | 128 (≈ 148 µM) | 128 (≈ 148 µM) | 32 (≈ 37.1 µM)
CO[C@]1(C)C[C@@H](C)[C@H](O)[C@H](C)CN(C)C[C@@H](COCc2cn(-c3ccccc3)nn2)OC(=O)[C@H](C)[C@@H](O[C@H]2C[C@@](C)(OC)[C@@H](O)[C@H](C)O2)[C@H](C)[C@H]1O[C@@H]1O[C@H](C)C[C@H](N(C)C)[C@H]1O | > 256 | 128 (≈ 143 µM) | 256 (≈ 287 µM) | 1 (≈ 1.12 µM) | 1 (≈ 1.12 µM) | 256 (≈ 287 µM) | 128 (≈ 143 µM) | 64 (≈ 71.7 µM) | 64 (≈ 71.7 µM) | 1 (≈ 1.12 µM)
CCCCc1ccc(-c2cn(C[C@@H]3COC(=O)[C@H](C)[C@@H](O[C@H]4C[C@@](C)(OC)[C@@H](O)[C@H](C)O4)[C@H](C)[C@@H](O[C@@H]4O[C@H](C)C[C@H](N(C)C)[C@H]4O)[C@](C)(OC)C[C@@H](C)[C@H](O)[C@H](C)CN3C)nn2)cc1 | 64 (≈ 69.7 µM) | > 128 | 64 (≈ 69.7 µM) | 16 (≈ 17.4 µM) | 32 (≈ 34.8 µM) | 128 (≈ 139 µM) | 128 (≈ 139 µM) | 64 (≈ 69.7 µM) | 16 (≈ 17.4 µM) | 128 (≈ 139 µM)
